Here are results for 22 compounds from ChEMBL document CHEMBL1156869, “Selective inhibitors of the JMJD2 histone demethylases: combined nondenaturing mass spectrometric screening and crystallographic approaches” (J Med Chem, 2010).

Test [1] in a line: Binding to JMJD2E by nondenaturing ESI-MS, ratio of JMJD2E-inhibitor complex to free JMJD2E.
Test [2] is described as follows: Inhibition of JMJD2E by ESI-MS binding assay. In outline:
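Nondenaturing ESI-MS binding: His-tagged JMJD2E desalted into 15 mM ammonium acetate pH 7.5. Protein (15 μM) mixed with 1 equiv Fe(II) and 1 equiv inhibitor, incubated 30 min at 37 °C, then analysed on a Q-TOF by nanospray. Read-out: ratio of JMJD2E–inhibitor complex to free JMJD2E.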

Test [3] can be described thus: Inhibition of JMJD2E by FDH coupled assay. In outline:
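Formaldehyde dehydrogenase-coupled demethylation assay with initial rates from NADH production. IC50 determined from these rates; detection limit about 1 μM IC50.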

Test [4] is filed under the species Homo sapiens. As to the kind of experiment: Inhibition of human […] by CODD biochemical assay.
Test [5] in a line: Inhibition of JMJD2E by MALDI-TOF assay.
Test [6] addresses T1, Lysine-specific demethylase 4A (Homo sapiens, UniProt O75164).
T1 sequence (O75164 whole entry): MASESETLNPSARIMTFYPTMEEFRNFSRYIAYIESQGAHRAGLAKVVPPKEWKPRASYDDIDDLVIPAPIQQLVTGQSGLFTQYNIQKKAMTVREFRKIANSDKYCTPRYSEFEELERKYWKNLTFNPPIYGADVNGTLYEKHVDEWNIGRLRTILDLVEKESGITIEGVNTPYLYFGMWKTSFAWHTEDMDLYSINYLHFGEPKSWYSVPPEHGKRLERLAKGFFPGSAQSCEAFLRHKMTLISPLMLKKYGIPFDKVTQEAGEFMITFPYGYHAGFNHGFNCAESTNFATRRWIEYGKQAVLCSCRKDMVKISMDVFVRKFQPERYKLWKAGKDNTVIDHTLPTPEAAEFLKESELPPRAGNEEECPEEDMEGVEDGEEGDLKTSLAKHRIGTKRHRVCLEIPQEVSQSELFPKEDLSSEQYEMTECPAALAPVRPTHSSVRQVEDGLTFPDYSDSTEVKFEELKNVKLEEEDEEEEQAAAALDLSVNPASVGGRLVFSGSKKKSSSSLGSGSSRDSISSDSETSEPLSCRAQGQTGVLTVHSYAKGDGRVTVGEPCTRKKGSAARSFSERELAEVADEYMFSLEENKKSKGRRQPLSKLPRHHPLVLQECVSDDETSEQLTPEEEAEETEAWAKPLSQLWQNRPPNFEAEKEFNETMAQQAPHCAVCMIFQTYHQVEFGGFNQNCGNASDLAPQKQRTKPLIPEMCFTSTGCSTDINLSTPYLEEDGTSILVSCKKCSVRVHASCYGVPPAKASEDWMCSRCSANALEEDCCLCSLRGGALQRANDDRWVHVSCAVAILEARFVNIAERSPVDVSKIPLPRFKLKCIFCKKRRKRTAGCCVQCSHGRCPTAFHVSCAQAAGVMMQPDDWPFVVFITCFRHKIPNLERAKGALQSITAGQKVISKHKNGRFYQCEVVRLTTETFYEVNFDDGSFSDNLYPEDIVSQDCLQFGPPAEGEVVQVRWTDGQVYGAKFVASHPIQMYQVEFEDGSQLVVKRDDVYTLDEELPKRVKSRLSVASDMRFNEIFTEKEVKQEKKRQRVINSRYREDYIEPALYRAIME
Briefly: Inhibition of JMJD2A by MALDI-TOF assay. Put shortly: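 Reaction started with 2OG (10 μM) and ARKme3STGGK peptide (10 μM), then 30 min at 37 °C. Quenched with methanol. MALDI-TOF methylation-state intensities gave % demethylation; IC50 from concentration variation.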

Activity calls are given as the source filed them. The rule behind the calls is not given here.

In general, IC50 refers to the concentration needed to halve the response being measured. A high value points to a need for much substance. `Cc1noc(C)c1S(=O)(=O)Oc1ccc(C[C@@H](NC(=O)C(=O)O)C(=O)O)cc1`: the Ratio in test [1] came out at 1. In test [2], the outcome was Active. Moreover, the midpoint of inhibition in test [3], the IC50, lay at 82.9 µM.
Consider `O=C(O)C(=O)N[C@H](Cc1ccc(OS(=O)(=O)c2ccc(F)cc2)cc1)C(=O)O`, for which the outcome in test [4] was inactive. For the same compound, the outcome in test [2] was Active. Moreover, the figures for the IC50 in test [3], in test [5] and in test [6] were 11.7 µM, 38 µM and 20 µM, respectively.
As to `O=C(O)C(=O)N[C@H](Cc1ccc(OCCCN2C(=O)c3ccccc3C2=O)cc1)C(=O)O`, the Ratio in test [1] amounted to 0.9. Besides, the outcome in test [2] was Active. Also, half-maximal inhibition in test [3] (IC50) required 326 µM.
In the case of `O=C(O)C(=O)N[C@H](Cc1ccc(OCc2ccccc2)cc1)C(=O)O`, in test [1], the Ratio stood at 1.7. In addition, the result in test [2] was Active. Also, the IC50 in test [3] was 37.1 µM; in test [5] it was 76 µM.
As to `O=C(O)C(=O)N[C@H](Cc1ccc(OCc2ccccc2[N+](=O)[O-])cc1)C(=O)O`, the Ratio in test [1] worked out at 3.1. The outcome in test [2] was Active. The compound further had an IC50 in test [3] of 14.7 µM.
For `O=C(O)C(=O)N[C@H](Cc1ccc(OC(=O)c2ccco2)cc1)C(=O)O`, in that order: 3.5, “Active” and 20.1 µM.
As to `Cc1noc(C)c1C(=O)Oc1ccc(C[C@@H](NC(=O)C(=O)O)C(=O)O)cc1`, the outcome in test [2] was Active.
On to `O=C(Cc1ccccc1)Oc1ccc(C[C@@H](NC(=O)C(=O)O)C(=O)O)cc1`, for which the result in test [2] was Active.
For `CCC(C(=O)Oc1ccc(C[C@@H](NC(=O)C(=O)O)C(=O)O)cc1)c1ccccc1` (some centres not stated), the outcome in test [2] was Active.
As to `CC(C)(C)c1ccc(S(=O)(=O)Oc2ccc(C[C@@H](NC(=O)C(=O)O)C(=O)O)cc2)cc1`, the outcome in test [4] was inactive. Moreover, the result in test [2] was Active. Moreover, the IC50 in test [3] worked out at 8.6 µM; in test [5], 61 µM; in test [6], 13 µM.
For `O=C(O)C(=O)N[C@H](Cc1ccc(OCc2ccccc2F)cc1)C(=O)O`, in test [1], the Ratio came to 3.6. The outcome in test [2] was Active. In addition, the IC50 was 16.6 µM in test [3], 25 µM in test [5] and 10 µM in test [6].
As to `O=C(O)C(=O)N[C@H](Cc1ccc(OC(=O)N2CCOCC2)cc1)C(=O)O`, the outcome in test [2] was Active.
With `O=C(O)C(=O)N[C@H](Cc1ccc(OC(=O)C2CCCCC2)cc1)C(=O)O`, the outcome in test [2] was Active.
Turning to `O=C(O)C(=O)N[C@H](Cc1ccc(OS(=O)(=O)c2ccccc2)cc1)C(=O)O`, in test [1], the Ratio was determined as 5.7. Besides, the outcome in test [2] was Active. The same compound showed an IC50 in test [3] of 14.7 µM.
Turning to `O=C(O)C(=O)N[C@H](Cc1ccc(OCC(=O)c2ccc(N3CCCC3)cc2)cc1)C(=O)O`, in test [1], the Ratio was determined as 2. In test [2], the outcome was Active. Also, the IC50 in test [3] came to 14.8 µM; in test [5] it was 59 µM; in test [6] it was 13 µM.
Take `O=C(O)C(=O)N[C@H](Cc1ccc(OC(=O)c2cc3ccccc3s2)cc1)C(=O)O`: the result in test [2] was Active.
As to `O=C(O)C(=O)N[C@H](Cc1ccc(OC(=O)c2cnn(-c3ccc(Cl)cc3)c2C(F)(F)F)cc1)C(=O)O`, the result in test [2] was Active.
Consider `O=C(O)C(=O)N[C@H](Cc1ccc(OS(=O)(=O)c2ccc(Br)cc2)cc1)C(=O)O`, for which, in test [4], the outcome was inactive. Also, the outcome in test [2] was Active. Moreover, the IC50 in test [3] was 5.4 µM; in test [5] it was 21 µM; in test [6] it was 12 µM.
Consider `CC(C)CC(=O)Oc1ccc(C[C@@H](NC(=O)C(=O)O)C(=O)O)cc1`, for which, in test [2], the result was Active.
For the compound `CC(C)(C)C(=O)COc1ccc(C[C@@H](NC(=O)C(=O)O)C(=O)O)cc1`, in test [1], the Ratio was found to be 0.9. In test [2], the outcome was Active. The compound also yielded an IC50 in test [3] of 185 µM.
With `O=C(Cc1ccc(Cl)cc1)Oc1ccc(C[C@@H](NC(=O)C(=O)O)C(=O)O)cc1`, the outcome in test [2] was Active.
As for `O=C(O)C(=O)N[C@H](Cc1ccc(OC(=O)c2cccs2)cc1)C(=O)O`, the outcome in test [2] was Active.
